From ChEMBL document CHEMBL1148318, “Synthesis and antibacterial activity of a novel class of 4'-substituted 16-membered ring macrolides derived from tylosin” (2004) come the findings set out here.

Values after ≈ are worked out from the molar mass of the structure shown. A value given as a limit tells only on which side of the number the result lay.

What all share (assay type): functional
One assay relates to Haemophilus influenzae. In words: In vitro antibacterial activity against ampicillin resistant Haemophilus influenzae 33929. Put shortly:
(§1)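 MIC determined by agar dilution per NCCLS recommendations. Strains: S. pneumoniae 49619 (erythromycin-susceptible); S. pneumoniae 700904 and S. pyogenes 2912 (erm-encoded MLSB-resistant); S. pneumoniae 7701 and S. pyogenes 1323 (mef-encoded efflux-resistant); H. influenzae 33929 (ampicillin-resistant).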

A further assay deals with Staphylococcus aureus. In words: In vitro antibacterial activity against erythromycin susceptible Staphylococcus aureus 25923. Put shortly:
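MIC by agar dilution following NCCLS recommendations; S. aureus 25923 is an erythromycin-susceptible strain.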

Assay [1] has as its system Streptococcus pneumoniae. The assay can be described thus: In vitro antibacterial activity against efflex resistant Streptococcus pneumoniae 7701. Put shortly: as §1
Assay [2] deals with Streptococcus pneumoniae. In words: In vitro antibacterial activity against erythromycin susceptible Streptococcus pneumoniae 49619. Put shortly:
as §1

Assay [3] concerns Streptococcus pneumoniae. The assay can be described thus: In vitro antibacterial activity against macrolide-lincosamide-streptogramin resistant Streptococcus pneumoniae 700904. The method, boiled down: as §1
For assay [4], the system named is Streptococcus pyogenes. In words: In vitro antibacterial activity against efflex resistant Streptococcus pyogenes 1323. Put shortly:
as §1

Assay [5] concerns Streptococcus pyogenes. The assay can be described thus: In vitro antibacterial activity against macrolide-lincosamide-streptogramin resistant Streptococcus pyogenes 2912. The method, boiled down:
as §1

As to `C=CCO[C@H]1[C@H](N(C)C)[C@@H](O)[C@H](O[C@H]2[C@@H](CC=O)C[C@@H](C)C(=O)/C=C/C(C)=C/[C@H](CO[C@@H]3O[C@H](C)[C@@H](O)[C@@H](OC)[C@H]3OC)[C@@H](CC)OC(=O)C[C@@H](O)[C@@H]2C)O[C@@H]1C`, the MIC was 8 µg/mL (≈ 9.85 µM) with Haemophilus influenzae; 1 µg/mL (≈ 1.23 µM) against Staphylococcus aureus; 0.5 µg/mL (≈ 0.616 µM) against Streptococcus pneumoniae [1]; 0.5 µg/mL (≈ 0.616 µM) with Streptococcus pneumoniae [2]; above 64 µg/mL in the assay on Streptococcus pneumoniae [3]; 0.125 µg/mL (≈ 0.154 µM) against Streptococcus pyogenes [4]. Also, in the assay with Streptococcus pyogenes [5], the MIC worked out at 32 µg/mL (≈ 39.4 µM).
`CC[C@H]1OC(=O)C[C@@H](O)[C@H](C)[C@@H](O[C@@H]2O[C@H](C)[C@@H](OC(=O)NCCc3ccccc3)[C@H](N(C)C)[C@H]2O)[C@@H](CC=O)C[C@@H](C)C(=O)/C=C/C(C)=C/[C@@H]1CO[C@@H]1O[C@H](C)[C@@H](O)[C@@H](OC)[C@H]1OC`: the MIC in the assay with Haemophilus influenzae is 16 µg/mL (≈ 17.4 µM); in the assay on Staphylococcus aureus, 2 µg/mL (≈ 2.18 µM); against Streptococcus pneumoniae [1] it was 2 µg/mL (≈ 2.18 µM); with Streptococcus pneumoniae [2], 1 µg/mL (≈ 1.09 µM); against Streptococcus pneumoniae [3] it was above 64 µg/mL; with Streptococcus pyogenes [4], 0.25 µg/mL (≈ 0.272 µM). Also, the MIC in the assay with Streptococcus pyogenes [5] was above 64 µg/mL.
For the molecule `CC[C@H]1OC(=O)[C@H](C)[C@@H](O[C@H]2C[C@@](C)(OC)[C@@H](O)[C@H](C)O2)[C@H](C)[C@@H](O[C@@H]2O[C@H](C)C[C@H](N(C)C)[C@H]2O)[C@](C)(O)C[C@@H](C)C(=O)[C@H](C)[C@@H](O)[C@]1(C)O` [ERYTHROMYCIN], the MIC in the assay with Haemophilus influenzae is 4 µg/mL (≈ 5.45 µM); against Staphylococcus aureus, 0.5 µg/mL (≈ 0.681 µM); with Streptococcus pneumoniae [1], 8 µg/mL (≈ 10.9 µM); in the assay with Streptococcus pneumoniae [2], 0.06 µg/mL (≈ 0.0818 µM); in the assay with Streptococcus pneumoniae [3] it was above 64 µg/mL; against Streptococcus pyogenes [4], 16 µg/mL (≈ 21.8 µM). Moreover, the MIC in the assay with Streptococcus pyogenes [5] was above 64 µg/mL.
With `CC[C@H]1OC(=O)C[C@@H](O)[C@H](C)[C@@H](O[C@@H]2O[C@H](C)[C@@H](O/C=C\Cc3cnc4ccccc4c3)[C@H](N(C)C)[C@H]2O)[C@@H](CC=O)C[C@@H](C)C(=O)/C=C/C(C)=C/[C@@H]1CO[C@@H]1O[C@H](C)[C@@H](O)[C@@H](OC)[C@H]1OC`, the MIC was determined as 4 µg/mL (≈ 4.26 µM) in the assay with Haemophilus influenzae; 0.5 µg/mL (≈ 0.532 µM) with Staphylococcus aureus; 0.0625 µg/mL (≈ 0.0665 µM) against Streptococcus pneumoniae [1]; 0.0625 µg/mL (≈ 0.0665 µM) in the assay on Streptococcus pneumoniae [2]; 0.5 µg/mL (≈ 0.532 µM) with Streptococcus pneumoniae [3]; 0.0625 µg/mL (≈ 0.0665 µM) against Streptococcus pyogenes [4]. Further, in the assay with Streptococcus pyogenes [5], the MIC was 16 µg/mL (≈ 17 µM).
With `CC[C@H]1OC(=O)C[C@@H](O)[C@H](C)[C@@H](O[C@@H]2O[C@H](C)[C@@H](O[C@H]3C[C@@](C)(O)[C@@H](O)[C@H](C)O3)[C@H](N(C)C)[C@H]2O)[C@@H](CC=O)C[C@@H](C)C(=O)/C=C/C(C)=C/[C@@H]1CO[C@@H]1O[C@H](C)[C@@H](O)[C@@H](OC)[C@H]1OC` [TYLOSIN], the MIC against Haemophilus influenzae amounted to 8 µg/mL (≈ 8.73 µM); with Staphylococcus aureus, 2 µg/mL (≈ 2.18 µM); with Streptococcus pneumoniae [1], 0.25 µg/mL (≈ 0.273 µM); in the assay with Streptococcus pneumoniae [2] it was 0.25 µg/mL (≈ 0.273 µM); against Streptococcus pneumoniae [3], 64 µg/mL (≈ 69.9 µM); with Streptococcus pyogenes [4], 0.25 µg/mL (≈ 0.273 µM). The MIC in the assay on Streptococcus pyogenes [5] is above 64 µg/mL.
`CC[C@H]1OC(=O)C[C@@H](O)[C@H](C)[C@@H](O[C@@H]2O[C@H](C)[C@@H](OC/C=C/c3cnc4ccccc4c3)[C@H](N(C)C)[C@H]2O)[C@@H](CC=O)C[C@@H](C)C(=O)/C=C/C(C)=C/[C@@H]1CO[C@@H]1O[C@H](C)[C@@H](O)[C@@H](OC)[C@H]1OC`: the MIC in the assay with Haemophilus influenzae turned out to be 4 µg/mL (≈ 4.26 µM); against Staphylococcus aureus, 0.5 µg/mL (≈ 0.532 µM); against Streptococcus pneumoniae [1], 0.0625 µg/mL (≈ 0.0665 µM); against Streptococcus pneumoniae [2], 0.0625 µg/mL (≈ 0.0665 µM); in the assay with Streptococcus pneumoniae [3] it was 1 µg/mL (≈ 1.06 µM); against Streptococcus pyogenes [4] it was 0.0625 µg/mL (≈ 0.0665 µM). Moreover, the MIC against Streptococcus pyogenes [5] is 8 µg/mL (≈ 8.52 µM).
